16 molecules from ChEMBL document CHEMBL3102710, “Design, synthesis, and evaluation of fimbrolide-nitric oxide donor hybrids as antimicrobial agents” (J Med Chem, 2013) can be followed below.

Molecules are shown by their SMILES. The source made the active and inactive calls. Unless noted, the rule behind the calls is not given here.

For data set [1], the system named is Pseudomonas aeruginosa. As to the kind of experiment: Antibacterial activity against Pseudomonas aeruginosa assessed as growth inhibition at 500 uM after 2 hrs by GFP reporter gene assay. It counts as organism-based. As to conditions: in vivo. For orientation: Reporter assays use an easily measured gene product as a stand-in for the process of interest.
The test system of data set [2] is Pseudomonas aeruginosa. As to the kind of experiment: Induction of nitric oxide-dependent nirS gene expression in Pseudomonas aeruginosa at 500 uM incubated for 2 hrs under dark condition by GFP reporter gene assay relative to untreated control. It counts as functional.
Data set [3] can be described thus: Induction of nitric oxide release in PBS buffer supplemented with L-cysteine, xanthine, xanthine oxidase assessed as nitrite release at 250 to 500 uM after 1 hr by Griess assay. It counts as physicochemical. The method in brief: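 Total NO release was quantified as nitrite with Griess reagent, which detects nitrite at ≥1 μM. Because of that limit, compounds were added at 250 μM and 500 μM.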
On the technique in general: Nitrite, measured by Griess reagent, commonly stands in for NO production.

For data set [4], the system named is Pseudomonas aeruginosa. As to the kind of experiment: Antibacterial activity against Pseudomonas aeruginosa PAO1 MH602 harboring lasB promoter fused with GFP-ASV assessed as growth inhibition at 88 uM measured every 30 mins by GFP-ASV reporter gene assay. It counts as organism-based. As to conditions: pseudomonas aeruginosa, in vivo, 0.5 h, 88 µM. The procedure, abridged:
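Cell growth of the PAO1 PlasB::gfp(ASV) reporter strain tracked as OD600 every half hour during compound incubation, alongside GFP readings. Growth is compared against the untreated control.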

Data set [5] in a line: Inhibition of quorum sensing system in Pseudomonas aeruginosa PAO1 MH602 harboring lasB promoter fused with GFP-ASV assessed as reduction in GFP-ASV reporter protein expression measured every 30 mins. The method in brief: (§1)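 P. aeruginosa PAO1 carrying a PlasB::gfp(ASV) fusion plasmid, which makes its own AHL signals, incubated with compounds at 88.8, 29.6, 9.9, 3.3 or 1.0 μM. GFP fluorescence (RFU) read every half hour. Percent QS inhibition is the percent RFU difference between sample and untreated control, taken at the time point when control fluorescence peaks.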

Data set [6] is described as follows: Inhibition of quorum sensing system in Pseudomonas aeruginosa PAO1 MH602 harboring lasB promoter fused with GFP-ASV assessed as reduction in GFP-ASV reporter protein expression at 3.2 uM measured every 30 mins relative to control. The procedure, abridged: as §1
The nature of data set [7]: Inhibition of quorum sensing system in Pseudomonas aeruginosa PAO1 MH602 harboring lasB promoter fused with GFP-ASV assessed as reduction in GFP-ASV reporter protein expression at 9.8 uM measured every 30 mins relative to control. The procedure, abridged: as §1
Data set [8] is described as follows: Inhibition of quorum sensing system in Pseudomonas aeruginosa PAO1 MH602 harboring lasB promoter fused with GFP-ASV assessed as reduction in GFP-ASV reporter protein expression at 29 uM measured every 30 mins relative to control. The method in brief: as §1
Data set [9] is described as follows: Inhibition of quorum sensing system in Pseudomonas aeruginosa PAO1 MH602 harboring lasB promoter fused with GFP-ASV assessed as reduction in GFP-ASV reporter protein expression at 88 uM measured every 30 mins relative to control. The procedure, abridged:
as §1

Data set [10] in a line: Inhibition of quorum sensing system in Pseudomonas aeruginosa PAO1 MH602 harboring lasB promoter fused with GFP-ASV assessed as reduction in GFP-ASV reporter protein expression at 266 uM measured every 30 mins relative to control.
For data set [11], the system named is Pseudomonas aeruginosa. As to the kind of experiment: Antibacterial activity against Pseudomonas aeruginosa PAO1 assessed as inhibition of biofilm formation at 150 uM after 6 hrs by crystal violet staining assay relative to control. It counts as functional.

Regarding `O=[N+]([O-])O[C@H]1CO[C@H]2[C@@H]1OC[C@H]2O[N+](=O)[O-]` [ISOSORBIDE DINITRATE], the figures for the Activity result (in the data set on Pseudomonas aeruginosa [1]; in [3]) were “Non-toxic” and 4 µM, respectively. Besides, the outcome in the data set on Pseudomonas aeruginosa [2] was inactive.
A word on the inhibition: it is how much of the control response was suppressed. For `CCCC(OC(=O)CCC(=O)N1CCN(/[N+]([O-])=N/OC)CC1)C1=CC(=C(Br)Br)OC1=O` (stereo unspecified), in the data set with Pseudomonas aeruginosa [4], the Activity entry is “Non-toxic”. Further, the inhibition result was “Dose-dependent effect” in [5]; 4.6% in data set [7]; 17.7% in data set [8]; 39.3% in data set [9]; 65.4% in data set [10]. The inhibition entry (in data set [6]; with Pseudomonas aeruginosa [11]) was “inactive” in each case.
For the molecule `CCCC(OC(=O)CCO[N+](=O)[O-])C1=CC(=C(Br)Br)OC1=O` (stereo unspecified), the Activity entry in the data set on Pseudomonas aeruginosa [1] and with Pseudomonas aeruginosa [4] was “Non-toxic” in each case. Further, the result in the data set with Pseudomonas aeruginosa [2] was inactive. Moreover, the inhibition entry in [5] is “Dose-dependent effect”; in data set [7], 12.5%; in data set [8], 43.1%; in data set [9], 62.8%; in [10], 80.6%. Besides, the inhibition result in data set [6] is “inactive”.
Turning to `CCCC(OC(=O)CCCCCCCCCCO[N+](=O)[O-])C1=CC(=C(Br)Br)OC1=O` (stereo unspecified), the Activity entry is reported as “Non-toxic” in the data set on Pseudomonas aeruginosa [1], “Active” in data set [3] and “Non-toxic” with Pseudomonas aeruginosa [4]. Besides, the result in the data set on Pseudomonas aeruginosa [2] was inactive. Further, the inhibition result in data set [5] was “Dose-dependent effect”; in [8] it was 6.2%; in data set [9], 21.8%; in [10] it was 54.8%. In addition, the inhibition entry in data set [6] and in data set [7] was “inactive” in each case.
Regarding `CCCCCCC(O[N+](=O)[O-])C1=CC(=C(Br)Br)OC1=O` (stereo unspecified), the Activity entry with Pseudomonas aeruginosa [1] and in the data set with Pseudomonas aeruginosa [4] was “Non-toxic” throughout. Also, in the data set with Pseudomonas aeruginosa [2], the outcome was inactive. Further, the inhibition result was “Dose-dependent effect” in [5], 9.5% in [8], 29.9% in [9] and 65.7% in data set [10]. The inhibition entry in [6] and in data set [7] was “inactive” each time.
On to `CCCC(OC(=O)CCCCCO[N+](=O)[O-])C1=CC(=C(Br)Br)OC1=O` (stereo unspecified), for which the Activity result in the data set on Pseudomonas aeruginosa [1] and in the data set on Pseudomonas aeruginosa [4] was “Non-toxic” each time. Further, in the data set with Pseudomonas aeruginosa [2], the outcome was inactive. In addition, the inhibition entry is “Dose-dependent effect” in data set [5], 7.9% in [8], 18.8% in [9] and 54.1% in [10]. Also, the inhibition entry in [6] and in data set [7] was “inactive” each time.
On to `CCCC(OC(=O)CCCCCCCO[N+](=O)[O-])C1=CC(=C(Br)Br)OC1=O` (stereo unspecified), for which the figures for the Activity entry (in the data set on Pseudomonas aeruginosa [1]; in data set [3]; in the data set with Pseudomonas aeruginosa [4]) were “Non-toxic”, 1 µM and “Non-toxic”, respectively. In addition, the outcome with Pseudomonas aeruginosa [2] was inactive. The inhibition entry in data set [5] was “Dose-dependent effect”; in [9] it was 12.9%; in [10] it was 40.6%. Also, the inhibition result in [6], in [7] and in data set [8] was “inactive” throughout.
Turning to `CCCCCC(OC(=O)CC(=O)N1CCN(/[N+]([O-])=N/OC)CC1)C1=CC(=C(Br)Br)OC1=O` (stereo unspecified), the Activity entry in the data set with Pseudomonas aeruginosa [4] is given as “Non-toxic”. Further, the inhibition result was “Dose-dependent effect” in data set [5]; 9.5% in data set [7]; 23.7% in data set [8]; 41.5% in data set [9]; 62.9% in data set [10]. The inhibition entry (in data set [6]; with Pseudomonas aeruginosa [11]) was “inactive” throughout.
For the molecule `CCCC(OC(=O)CO/N=[N+](\[O-])N(CC)CC)C1=CC(=C(Br)Br)OC1=O` (stereo unspecified), the Activity entry with Pseudomonas aeruginosa [4] is “Non-toxic”. In addition, the inhibition entry in data set [5] was “Dose-dependent effect”; in data set [7], 6.2%; in [8] it was 30%; in data set [9], 52%; in data set [10], 74.8%. Moreover, the inhibition result (in data set [6]; with Pseudomonas aeruginosa [11]) was “inactive” each time.
Turning to `CCCC(OC(=O)CO/N=[N+](\[O-])N1CCOCC1)C1=CC(=C(Br)Br)OC1=O` (stereo unspecified), in the data set on Pseudomonas aeruginosa [4], the Activity result was “Non-toxic”. Moreover, the inhibition result in data set [5] is “Dose-dependent effect”; in [8] it was 15.9%; in [9], 47.5%; in data set [10] it was 72.1%. In addition, the inhibition result (in data set [6]; in [7]; in the data set on Pseudomonas aeruginosa [11]) was “inactive” each time.
Take `CCCC(O)C1=CC(=C(Br)Br)OC1=O` (stereo unspecified): the Activity entry in the data set with Pseudomonas aeruginosa [4] is recorded as “Non-toxic”. The inhibition result in data set [5] is “Dose-dependent effect”; in data set [7], 16.7%; in data set [8], 37%; in data set [9], 62.9%; in data set [10] it was 85.8%. In addition, the inhibition entry in data set [6] was “inactive”.
Turning to `CCCC(SC(=O)CCCCCO[N+](=O)[O-])C1=CC(=C(Br)Br)OC1=O` (stereo unspecified), the Activity entry in data set [3] is on record as “Active”; with Pseudomonas aeruginosa [4], “Non-toxic”. Moreover, the inhibition result was “Dose-dependent effect” in data set [5], 10.1% in data set [9] and 47.8% in [10]. The inhibition entry in [6], in [7] and in [8] was “inactive” throughout.
As for `CCCCC1=C(Br)/C(=C/Br)OC1=O`, in the data set on Pseudomonas aeruginosa [4], the Activity entry is “Non-toxic”. In addition, the inhibition entry in data set [5] was “Dose-dependent effect”; in data set [8] it was 5.9%; in [9], 39.9%; in [10], 75.8%. In addition, the inhibition entry in [6] and in [7] was “inactive” throughout.
Regarding `CCCC(S)C1=CC(=C(Br)Br)OC1=O` (stereo unspecified), the Activity result in the data set on Pseudomonas aeruginosa [4] is on record as “Non-toxic”. Further, the inhibition result in [5] was “Dose-dependent effect”; in [7], 1.5%; in data set [8], 4.3%; in data set [9], 17.9%; in data set [10] it was 50.5%. In addition, the inhibition result in [6] is “inactive”.
Take `CCCCC1=CC(=C(Br)Br)OC1=O`: the Activity entry in the data set with Pseudomonas aeruginosa [4] was “Non-toxic”. Besides, the inhibition entry in [5] is “Dose-dependent effect”; in [8], 17%; in data set [9] it was 34.1%; in data set [10], 69.8%. For the same molecule, the inhibition entry in data set [6] and in data set [7] was “inactive” in each case.
Take `CCCCCCCCCCCC(OC(=O)CCC(=O)N1CCN(/[N+]([O-])=N/OC)CC1)C1=CC(=C(Br)Br)OC1=O` (stereo unspecified): the Activity entry in the data set with Pseudomonas aeruginosa [4] was “Non-toxic”. The figures for the inhibition result in data set [5], in [9] and in data set [10] were “Dose-dependent effect”, 6% and 41.9%, respectively. The inhibition entry (in data set [6]; in data set [7]; in data set [8]; with Pseudomonas aeruginosa [11]) was “inactive” each time.
